ChEMBL document CHEMBL1151235, “Bromophenol derivatives from the red alga Rhodomela confervoides” (J Nat Prod, 2004)

system: A549; assay: Cytotoxicity against human A549 cells by MTT assay; assay type: functional, cell-based
Summary of the method: (§1)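 Panel of human tumour lines: A549 lung adenocarcinoma, BGC-823 stomach cancer, MCF-7 breast cancer, Bel7402 hepatoma and HCT-8 colon cancer. Activity reported as IC50 in μg/mL.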

Row | SMILES | IC50
1 | CC(=O)/C=C/c1cc(O)c(O)c(Br)c1Br | > 10 µg/mL
2 | COc1c(O)cc(C(Cc2cc(O)c(O)c(Br)c2Br)C(=O)O)cc1Br (configuration not stated) | > 10 µg/mL
3 | COC(=O)Cc1cc(O)c(OC)c(Br)c1 | > 10 µg/mL
4 | C[S+]([O-])Cc1cc(O)c(O)c(Br)c1Br (configuration not stated) | > 10 µg/mL
5 | COC(=O)C(Cc1cc(O)c(O)c(Br)c1Br)c1cc(O)c(OC)c(Br)c1 (configuration not stated) | > 10 µg/mL
6 | COc1c(O)cc(C(=O)O)cc1Br | > 10 µg/mL

system: BGC-823; assay: Cytotoxicity against human BGC823 cells by MTT assay; assay type: functional, cell-based; summary of the method: as §1

Row | SMILES | IC50
7 | CC(=O)/C=C/c1cc(O)c(O)c(Br)c1Br | > 10 µg/mL
8 | COc1c(O)cc(C(Cc2cc(O)c(O)c(Br)c2Br)C(=O)O)cc1Br (configuration not stated) | > 10 µg/mL
9 | COC(=O)Cc1cc(O)c(OC)c(Br)c1 | > 10 µg/mL
10 | C[S+]([O-])Cc1cc(O)c(O)c(Br)c1Br (configuration not stated) | > 10 µg/mL
11 | COC(=O)C(Cc1cc(O)c(O)c(Br)c1Br)c1cc(O)c(OC)c(Br)c1 (configuration not stated) | > 10 µg/mL
12 | COc1c(O)cc(C(=O)O)cc1Br | > 10 µg/mL

system: MCF7; assay: Cytotoxicity against human MCF7 cells by MTT assay; assay type: functional, cell-based; summary of the method: as §1

Row | SMILES | IC50
13 | CC(=O)/C=C/c1cc(O)c(O)c(Br)c1Br | > 10 µg/mL
14 | COc1c(O)cc(C(Cc2cc(O)c(O)c(Br)c2Br)C(=O)O)cc1Br (configuration not stated) | > 10 µg/mL
15 | COC(=O)Cc1cc(O)c(OC)c(Br)c1 | > 10 µg/mL
16 | C[S+]([O-])Cc1cc(O)c(O)c(Br)c1Br (configuration not stated) | > 10 µg/mL
17 | COC(=O)C(Cc1cc(O)c(O)c(Br)c1Br)c1cc(O)c(OC)c(Br)c1 (configuration not stated) | > 10 µg/mL
18 | COc1c(O)cc(C(=O)O)cc1Br | > 10 µg/mL

system: Bel-7402; assay: Cytotoxicity against human Bel7402 cells by MTT assay; assay type: functional, cell-based; summary of the method: as §1

Row | SMILES | IC50
19 | CC(=O)/C=C/c1cc(O)c(O)c(Br)c1Br | > 10 µg/mL
20 | COc1c(O)cc(C(Cc2cc(O)c(O)c(Br)c2Br)C(=O)O)cc1Br (configuration not stated) | > 10 µg/mL
21 | COC(=O)Cc1cc(O)c(OC)c(Br)c1 | > 10 µg/mL
22 | C[S+]([O-])Cc1cc(O)c(O)c(Br)c1Br (configuration not stated) | > 10 µg/mL
23 | COC(=O)C(Cc1cc(O)c(O)c(Br)c1Br)c1cc(O)c(OC)c(Br)c1 (configuration not stated) | > 10 µg/mL
24 | COc1c(O)cc(C(=O)O)cc1Br | > 10 µg/mL

system: HCT-8; assay: Cytotoxicity against human HCT8 cells by MTT assay; assay type: functional, cell-based; summary of the method: as §1

Row | SMILES | IC50
25 | CC(=O)/C=C/c1cc(O)c(O)c(Br)c1Br | > 10 µg/mL
26 | COc1c(O)cc(C(Cc2cc(O)c(O)c(Br)c2Br)C(=O)O)cc1Br (configuration not stated) | > 10 µg/mL
27 | COC(=O)Cc1cc(O)c(OC)c(Br)c1 | > 10 µg/mL
28 | C[S+]([O-])Cc1cc(O)c(O)c(Br)c1Br (configuration not stated) | > 10 µg/mL
29 | COC(=O)C(Cc1cc(O)c(O)c(Br)c1Br)c1cc(O)c(OC)c(Br)c1 (configuration not stated) | > 10 µg/mL
30 | COc1c(O)cc(C(=O)O)cc1Br | > 10 µg/mL

system: Staphylococcus aureus; assay: Antimicrobial activity against Staphylococcus aureus; assay type: functional
Summary of the method: (§2)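 Whole-organism tests on S. aureus, E. coli and the yeast C. albicans. Potency reported as MIC50 in μg/mL.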

Row | MIC | SMILES
31 | > 100 µg/mL | COc1c(O)cc(C(Cc2cc(O)c(O)c(Br)c2Br)C(=O)O)cc1Br (configuration not stated)
32 | > 100 µg/mL | COC(=O)Cc1cc(O)c(OC)c(Br)c1
33 | > 100 µg/mL | C[S+]([O-])Cc1cc(O)c(O)c(Br)c1Br (configuration not stated)
34 | > 100 µg/mL | COc1c(O)cc(C(=O)O)cc1Br

system: Escherichia coli; assay: Antimicrobial activity against Escherichia coli; assay type: functional; summary of the method: as §2

Row | MIC | SMILES
35 | > 100 µg/mL | COc1c(O)cc(C(Cc2cc(O)c(O)c(Br)c2Br)C(=O)O)cc1Br (configuration not stated)
36 | > 100 µg/mL | COC(=O)Cc1cc(O)c(OC)c(Br)c1
37 | > 100 µg/mL | C[S+]([O-])Cc1cc(O)c(O)c(Br)c1Br (configuration not stated)
38 | > 100 µg/mL | COc1c(O)cc(C(=O)O)cc1Br

system: Candida albicans; assay: Antimicrobial activity against Candida albicans; assay type: functional; summary of the method: as §2

Row | MIC | SMILES
39 | > 100 µg/mL | COc1c(O)cc(C(Cc2cc(O)c(O)c(Br)c2Br)C(=O)O)cc1Br (configuration not stated)
40 | > 100 µg/mL | COC(=O)Cc1cc(O)c(OC)c(Br)c1
41 | > 100 µg/mL | C[S+]([O-])Cc1cc(O)c(O)c(Br)c1Br (configuration not stated)
42 | > 100 µg/mL | COc1c(O)cc(C(=O)O)cc1Br
